Our source for the IC50 and EC50 values is ChEMBL document CHEMBL1157165, “Design and synthesis of dual inhibitors of HIV reverse transcriptase and integrase: introducing a diketoacid functionality into delavirdine” (Bioorg Med Chem, 2008).

The nature of test [1]: Inhibition of HIV integrase expressed in Escherichia coli BL21. Set-up: species or system Human immunodeficiency virus. Put shortly: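 IN made in E. coli BL21(DE3) by IPTG induction. 600 nM IN stock in 10 mM HEPES pH 7.5, 10 mM MnCl2, 1 mM DTT, 10% glycerol, BSA, Brij-35, preincubated with compound or DMSO 10 min at room temperature. Reaction started with annealed 5'-biotin/3'-cy5 duplex (50 nM stock), 2 h at 37 °C. Product captured on streptavidin plate, washed with NaOH denaturing buffer, eluted in formamide, fluorescence read.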

Test [2] has as its system Human immunodeficiency virus 1. The test is described as follows: Antiviral activity against HIV1 by cell-based assay. Format: functional, organism-based. The method, boiled down:
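Cytoprotection assay: CEM-SS cells or human PBMCs mixed with HIV-1 strain IIIB or RF in presence of compound, 6 days. Virus pre-titered to give 70–95% loss of viability in virus-control wells; cell, toxicity and colorimetric controls included. Viability by MTS or XTT dye reduction; EC50 = concentration inhibiting virus replication by 50%.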

The nature of test [3]: Inhibition of HIV reverse transcriptase. Details: species or system Human immunodeficiency virus. The method, boiled down: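 Scintillation proximity assay: beads carry a biotin-linked poly(A) template with oligo(T) primer. Reaction incubated 3 h at 37 °C, stopped with stop buffer, counted 1 min per sample on a beta counter; IC50 reported.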

Molecules are shown by their SMILES. pEC50, pIC50: −log10 of the molar value.

`CC(C)Nc1cccnc1N1CCN(C(=O)c2cc3cc(NS(C)(=O)=O)ccc3[nH]2)CC1` [DELAVIRDINE]: the negative logarithm of the IC50 (pIC50) in test [1] is under 4.00; in test [3], 7.44. Besides, the negative logarithm of the EC50 (pEC50) in test [2] is 7.68.
Take `CC(C)Nc1cccnc1N1CCN(C(=O)c2[nH]c3c(C(=O)/C=C(\O)C(=O)O)cccc3c2Br)CC1`: the pIC50 in test [1] was 4.12; in test [3], under 4.00. In test [2], the negative-log EC50 (pEC50) was under 5.00.
As for `CC(C)Nc1cccnc1N1CCN(C(=O)c2cc3cc(C(=O)/C=C(\O)C(=O)O)ccc3[nH]2)CC1`, the negative logarithm of the IC50 (pIC50) is 4.96 in test [1] and 8.23 in test [3]. In test [2], the pEC50 is 6.28.
`CC(C)Nc1cccnc1N1CCN(C(=O)c2[nH]c3ccc(C(=O)/C=C(\O)C(=O)O)cc3c2Cl)CC1`: the figures for the pIC50 in test [1] and in test [3] were 5.33 and 5.96, respectively. The compound also gave a pEC50 in test [2] of 6.01.
In the same order, the values of `CC(C)Nc1cccnc1N1CCN(C(=O)c2cc3cccc(C(=O)/C=C(\O)C(=O)O)c3[nH]2)CC1` are under 4.00, under 4.00 and under 5.00.
Take `CC(C)Nc1cccnc1N1CCN(C(=O)c2[nH]c3ccc(C(=O)/C=C(\O)C(=O)O)cc3c2Br)CC1`: the negative logarithm of the IC50 (pIC50) in test [1] was 5.41; in test [3], 6.92. The negative-log EC50 (pEC50) in test [2] was 6.10.
As to `CC(C)Nc1cccnc1N1CCN(C(=O)c2[nH]c3c(C(=O)/C=C(\O)C(=O)O)cccc3c2Cl)CC1`, the pIC50 in test [1] and in test [3] was under 4.00 in each case. In test [2], this compound gave a pEC50 of under 5.00.

As usually defined, the pIC50 is the negative decadic logarithm of the IC50, by convention in mol/L. By pEC50 is commonly meant −log10 of the EC50, conventionally taken in molar units. A high value points to a low EC50.
